Source: ChEMBL document CHEMBL4665627 (Eur J Med Chem, 2019)
Values after ≈ are worked out from the molar mass of the structure shown.

Experiments:
Format in all cases: functional
Pseudomonas aeruginosa [1] = experiment: Antibacterial activity against Pseudomonas aeruginosa assessed as inhibition of bacterial growth after 24 hrs by CLSI protocol based two fold serial dilution method
Method in brief: (§1)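 Two-fold serial broth dilution in 96-well plates following CLSI; MIC (mM) taken as the lowest concentration giving complete growth inhibition; MIC values from three independent experiments.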

Candida parapsilosis = experiment: Antifungal activity against Candida parapsilosis ATCC 22019 assessed as inhibition of fungal growth after 24 hrs by CLSI protocol based two fold serial dilution method; settings: Lodderomyces parapsilosis; method in brief: as §1
Aspergillus fumigatus = experiment: Antifungal activity against Aspergillus fumigatus assessed as inhibition of fungal growth after 24 hrs by CLSI protocol based two fold serial dilution method; method in brief: as §1
Candida tropicalis = experiment: Antifungal activity against Candida tropicalis assessed as inhibition of fungal growth after 24 hrs by CLSI protocol based two fold serial dilution method; method in brief: as §1
Candida albicans [2] = experiment: Antifungal activity against Candida albicans ATCC 90023 assessed as inhibition of fungal growth after 24 hrs by CLSI protocol based two fold serial dilution method; method in brief: as §1
Candida albicans [3] = experiment: Antifungal activity against Candida albicans assessed as inhibition of fungal growth after 24 hrs by CLSI protocol based two fold serial dilution method; method in brief: as §1
Acinetobacter baumannii = experiment: Antibacterial activity against Acinetobacter baumannii assessed as inhibition of bacterial growth after 24 hrs by CLSI protocol based two fold serial dilution method; method in brief: as §1
Pseudomonas aeruginosa [4] = experiment: Antibacterial activity against Pseudomonas aeruginosa ATCC 27853 assessed as inhibition of bacterial growth after 24 hrs by CLSI protocol based two fold serial dilution method; method in brief: as §1
Escherichia coli [5] = experiment: Antibacterial activity against Escherichia coli ATCC 25922 assessed as inhibition of bacterial growth after 24 hrs by CLSI protocol based two fold serial dilution method; method in brief: as §1
Escherichia coli [6] = experiment: Antibacterial activity against Escherichia coli assessed as inhibition of bacterial growth after 24 hrs by CLSI protocol based two fold serial dilution method; method in brief: as §1
Klebsiella pneumoniae = experiment: Antibacterial activity against Klebsiella pneumoniae assessed as inhibition of bacterial growth after 24 hrs by CLSI protocol based two fold serial dilution method; method in brief: as §1
Staphylococcus aureus [7] = experiment: Antibacterial activity against Staphylococcus aureus ATCC 29213 assessed as inhibition of bacterial growth after 24 hrs by CLSI protocol based two fold serial dilution method
Staphylococcus aureus [8] = experiment: Antibacterial activity against Staphylococcus aureus ATCC 25923 assessed as inhibition of bacterial growth after 24 hrs by CLSI protocol based two fold serial dilution method; method in brief: as §1
Staphylococcus aureus [9] = experiment: Antibacterial activity against Staphylococcus aureus assessed as inhibition of bacterial growth after 24 hrs by CLSI protocol based two fold serial dilution method; method in brief: as §1
Enterococcus faecalis = experiment: Antibacterial activity against Enterococcus faecalis assessed as inhibition of bacterial growth after 24 hrs by CLSI protocol based two fold serial dilution method; method in brief: as §1
Staphylococcus aureus [10] = experiment: Antibacterial activity against methicillin-resistant Staphylococcus aureus N315 assessed as inhibition of bacterial growth after 24 hrs by CLSI protocol based two fold serial dilution method

Structure (SMILES)	MIC (Pseudomonas aeruginosa [1]) [µM]	MIC (Candida parapsilosis) [µM]	MIC (Aspergillus fumigatus) [µM]	MIC (Candida tropicalis) [µM]	MIC (Candida albicans [2]) [µM]	MIC (Candida albicans [3]) [µM]	MIC (Acinetobacter baumannii) [µM]	MIC (Pseudomonas aeruginosa [4]) [µM]	MIC (Escherichia coli [5]) [µM]	MIC (Escherichia coli [6]) [µM]	MIC (Klebsiella pneumoniae) [µM]	MIC (Staphylococcus aureus [7]) [µM]	MIC (Staphylococcus aureus [8]) [µM]	MIC (Staphylococcus aureus [9]) [µM]	MIC (Enterococcus faecalis) [µM]	MIC (Staphylococcus aureus [10]) [µM]
CCn1cc(-c2csc(N)n2)c(=O)c2cc(F)c(N3CCN(C)CC3)cc21	331 (≈ 128 µg/mL)	331 (≈ 128 µg/mL)	331 (≈ 128 µg/mL)	661 (≈ 256 µg/mL)	165 (≈ 63.9 µg/mL)	165 (≈ 63.9 µg/mL)	331 (≈ 128 µg/mL)	165 (≈ 63.9 µg/mL)	165 (≈ 63.9 µg/mL)	661 (≈ 256 µg/mL)	83 (≈ 32.2 µg/mL)	331 (≈ 128 µg/mL)	41 (≈ 15.9 µg/mL)	165 (≈ 63.9 µg/mL)	331 (≈ 128 µg/mL)	331 (≈ 128 µg/mL)
CCn1cc(-c2csc(N)n2)c(=O)c2cc(F)c(N3CCN(Cc4ccc(Cl)cc4Cl)CC3)cc21	241 (≈ 128 µg/mL)	15 (≈ 7.99 µg/mL)	482 (≈ 257 µg/mL)	482 (≈ 257 µg/mL)	482 (≈ 257 µg/mL)	482 (≈ 257 µg/mL)	482 (≈ 257 µg/mL)	121 (≈ 64.4 µg/mL)	482 (≈ 257 µg/mL)	241 (≈ 128 µg/mL)	241 (≈ 128 µg/mL)	241 (≈ 128 µg/mL)	60 (≈ 31.9 µg/mL)	482 (≈ 257 µg/mL)	121 (≈ 64.4 µg/mL)	15 (≈ 7.99 µg/mL)
C#CCN1CCN(c2cc3c(cc2F)c(=O)c(-c2csc(N)n2)cn3CC)CC1	19 (≈ 7.82 µg/mL)	10 (≈ 4.12 µg/mL)	19 (≈ 7.82 µg/mL)	39 (≈ 16 µg/mL)	19 (≈ 7.82 µg/mL)	19 (≈ 7.82 µg/mL)	19 (≈ 7.82 µg/mL)	5 (≈ 2.06 µg/mL)	19 (≈ 7.82 µg/mL)	156 (≈ 64.2 µg/mL)	10 (≈ 4.12 µg/mL)	5 (≈ 2.06 µg/mL)	39 (≈ 16 µg/mL)	19 (≈ 7.82 µg/mL)	19 (≈ 7.82 µg/mL)	20 (≈ 8.23 µg/mL)
CCn1cc(-c2csc(N)n2)c(=O)c2cc(F)c(N3CCNCC3)cc21	21 (≈ 7.84 µg/mL)	343 (≈ 128 µg/mL)	343 (≈ 128 µg/mL)	685 (≈ 256 µg/mL)	171 (≈ 63.9 µg/mL)	171 (≈ 63.9 µg/mL)	343 (≈ 128 µg/mL)	343 (≈ 128 µg/mL)	343 (≈ 128 µg/mL)	171 (≈ 63.9 µg/mL)	171 (≈ 63.9 µg/mL)	343 (≈ 128 µg/mL)	171 (≈ 63.9 µg/mL)	86 (≈ 32.1 µg/mL)	171 (≈ 63.9 µg/mL)	171 (≈ 63.9 µg/mL)
OC(Cn1cncn1)(Cn1cncn1)c1ccc(F)cc1F [FLUCONAZOLE]		13 (≈ 3.98 µg/mL)	836 (≈ 256 µg/mL)	26 (≈ 7.96 µg/mL)	7 (≈ 2.14 µg/mL)	13 (≈ 3.98 µg/mL)										
CCCCCCCCN1CCN(c2cc3c(cc2F)c(=O)c(-c2csc(N)n2)cn3CC)CC1	264 (≈ 128 µg/mL)	264 (≈ 128 µg/mL)	16 (≈ 7.77 µg/mL)	264 (≈ 128 µg/mL)	1060 (≈ 512 µg/mL)	1060 (≈ 512 µg/mL)	528 (≈ 256 µg/mL)	264 (≈ 128 µg/mL)	1060 (≈ 512 µg/mL)	264 (≈ 128 µg/mL)	264 (≈ 128 µg/mL)	528 (≈ 256 µg/mL)	264 (≈ 128 µg/mL)	264 (≈ 128 µg/mL)	528 (≈ 256 µg/mL)	528 (≈ 256 µg/mL)
CCCN1CCN(c2cc3c(cc2F)c(=O)c(-c2csc(N)n2)cn3CC)CC1	617 (≈ 256 µg/mL)	308 (≈ 128 µg/mL)	154 (≈ 64 µg/mL)	308 (≈ 128 µg/mL)	308 (≈ 128 µg/mL)	308 (≈ 128 µg/mL)	154 (≈ 64 µg/mL)	154 (≈ 64 µg/mL)	308 (≈ 128 µg/mL)	308 (≈ 128 µg/mL)	154 (≈ 64 µg/mL)	617 (≈ 256 µg/mL)	154 (≈ 64 µg/mL)	308 (≈ 128 µg/mL)	154 (≈ 64 µg/mL)	308 (≈ 128 µg/mL)
CCOC(=O)CN1CCN(c2cc3c(=O)c(-c4csc(N)n4)cn(CC)c3cc2Cl)CC1	269 (≈ 128 µg/mL)	135 (≈ 64.3 µg/mL)	539 (≈ 257 µg/mL)	135 (≈ 64.3 µg/mL)	67 (≈ 31.9 µg/mL)	269 (≈ 128 µg/mL)	135 (≈ 64.3 µg/mL)	269 (≈ 128 µg/mL)	1080 (≈ 513 µg/mL)	269 (≈ 128 µg/mL)	67 (≈ 31.9 µg/mL)	539 (≈ 257 µg/mL)	135 (≈ 64.3 µg/mL)	135 (≈ 64.3 µg/mL)	539 (≈ 257 µg/mL)	67 (≈ 31.9 µg/mL)
CCCCCCN1CCN(c2cc3c(cc2F)c(=O)c(-c2csc(N)n2)cn3CC)CC1	280 (≈ 128 µg/mL)	560 (≈ 256 µg/mL)	1120 (≈ 513 µg/mL)	560 (≈ 256 µg/mL)	1120 (≈ 513 µg/mL)	1120 (≈ 513 µg/mL)	70 (≈ 32 µg/mL)	140 (≈ 64.1 µg/mL)	140 (≈ 64.1 µg/mL)	134 (≈ 61.3 µg/mL)	140 (≈ 64.1 µg/mL)	280 (≈ 128 µg/mL)	140 (≈ 64.1 µg/mL)	140 (≈ 64.1 µg/mL)	70 (≈ 32 µg/mL)	280 (≈ 128 µg/mL)
CCn1cc(-c2csc(N)n2)c(=O)c2cc(F)c(N3CCN(CC(=O)N(C(C)C)C(C)C)CC3)cc21	249 (≈ 128 µg/mL)	996 (≈ 513 µg/mL)	498 (≈ 256 µg/mL)	498 (≈ 256 µg/mL)	498 (≈ 256 µg/mL)	996 (≈ 513 µg/mL)	249 (≈ 128 µg/mL)	249 (≈ 128 µg/mL)	498 (≈ 256 µg/mL)	498 (≈ 256 µg/mL)	498 (≈ 256 µg/mL)	249 (≈ 128 µg/mL)	249 (≈ 128 µg/mL)	62 (≈ 31.9 µg/mL)	249 (≈ 128 µg/mL)	124 (≈ 63.8 µg/mL)
CCN1CCN(c2cc3c(cc2F)c(=O)c(-c2csc(N)n2)cn3CC)CC1	319 (≈ 128 µg/mL)	80 (≈ 32.1 µg/mL)	160 (≈ 64.2 µg/mL)	40 (≈ 16.1 µg/mL)	319 (≈ 128 µg/mL)	319 (≈ 128 µg/mL)	319 (≈ 128 µg/mL)	160 (≈ 64.2 µg/mL)	160 (≈ 64.2 µg/mL)	319 (≈ 128 µg/mL)	160 (≈ 64.2 µg/mL)	638 (≈ 256 µg/mL)	80 (≈ 32.1 µg/mL)	319 (≈ 128 µg/mL)	319 (≈ 128 µg/mL)	319 (≈ 128 µg/mL)
